Measured values from the RNAGym collection of RNA variant scans (doi:10.1126/science.aae0568).
Fewer inactive variants are shown than the library holds.

B1: tRNA (parent)
chain: GUUCCGUUGGCGUAAUGGUAACGCGUCUCCCUCCUAAGGAGAAGACUGCGGGUUCGAGUCCCGUACGGAACG

Variants of: B1
Experiment: yeast fitness relative to wild type (ratio to wild type); higher = fitter; tRNA-Arg(CCU), competitive growth, 37 C, YPD
Summary of the method: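 Genotype frequency changes were the basis for Darwinian fitness relative to wild type. The frequencies came from 100-nucleotide paired-end sequencing of gene amplicons from the start population and each end population of pooled yeast strains with tRNA-Arg(CCU) gene variants at the native locus. Competition ran in YPD at 37°C for 24 hours in six replicates, genotypes needed ≥ 100 starting reads, and estimates < 0.5 were set to 0.5.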
Variant GUUCCGUUGGCGUAAUCGUAACGCGUCUCCCUCCUAAGGAGAAGCCUACGGGUUCGAGACCCGUACGGACCG [G17C A45C G48A U59A A70C] has a yeast fitness of no more than 0.5.
In the case of GUUCCGUUGGCGUAAUCGUAACGGGUCUCCCUCCUAAGGAGAAGAGUGCGGGUUCGAGCCCCGUACGGAACG [G17C C24G C46G U59C], the yeast fitness is reported as no more than 0.5.
Work on GUUCCGUUGGCGUAAUCGUAAGGCGUCUCCCUCCUAAGGAGAAGACUGCGGGUUCGAGUCCCGUGCGGAACG [G17C C22G A65G] yielded a yeast fitness of 0.6.
In the case of GUUCCGUUGGCGUAAUCGUAUCGCGUCUCCCUCCUAAGGAGAAGACUGCGGGUUCGAGUCCCGUACGGAACG [G17C A21U], the yeast fitness is reported as 0.559.
GUUCCGUUGGCGUAAUCGUAACGCGUUUCCCUCCUAGGGAGAAGACUGCGGGUUCGAGUCCCGUGCGGAACG [G17C C27U A37G A65G] showed a yeast fitness of no more than 0.5.
With GUUCCGUUGGCGUAAUCGUAACGCGUCUCCCUCCUUAGGAGAACACUGCGGGUUCGAGUCCCGUACGGAACG [G17C A36U G44C] the yeast fitness was no more than 0.5.
In the case of GUUCCGUUGGCGUAAUCGUAACGCGUCUCCCUCCUAAGGAGAAGGCUGCGGGUUCGAGUCCCGUACGGAACG [G17C A45G], the yeast fitness is reported as 0.546.
In the case of GUUCCGUUGGCGUAAUCGUUACGCGUCUCCCUGCUAAGGAGAAGACUGCGGGUUCGAGUCCCGUACGGAACG [G17C A20U C33G], the yeast fitness is reported as no more than 0.5.
For GUUCCGUUGGCGUAAUCGUAAAGCGUCCCCCUCCUAAGGAGAAGACUGCGGGUUCGAGUCCCGUAGCGAACG [G17C C22A U28C C66G G67C], the yeast fitness was no more than 0.5.
Work on GUUCCGUUGGCGUAAUCGUAACGCGUCUCCCUCCUAAGGAGUACUCUGCGGGUUCGAAUCCCGUACGGAACG [G17C A42U G44C A45U G58A] yielded a yeast fitness of no more than 0.5.
In the case of GUUCCGUUGGCGUAAUCGUAAGGCGUCUCCCUCCUCAGAAGGAGACUGCGGGUUCGAGUCCCCUACGGAACG [G17C C22G A36C G39A A42G G63C], the yeast fitness is reported as 0.842.
Variant GUUCCGUUGGCGUAAUCGUAACGGGUCUCCCUCCUAAGGAGAAGAGUGCGGGUUCGAGUCCCGUACGGAACG [G17C C24G C46G] has a yeast fitness of 0.519.
GUUCCGUUGGCGUAAUCGUGACGCGUCUCCCUCCUAAGGAGAAGACUGCGGGGUCGAGUCCCGUACGGAUCG [G17C A20G U53G A70U] gave a yeast fitness of no more than 0.5.
With GUUCCGUUGGCGUAAUCGUAAUGCGUCUCCCCCCUAAGGUGAAGACUGCGGGUUCGAGUCCCGUGCGGAACG [G17C C22U U32C A40U A65G] the yeast fitness was no more than 0.5.
For GUUCCGUUGGCGUAAUCGUAACGCGUCUCCCUCCUAAGGAGAAGCCUACGGGUUCGAGACCCGUACGGAACG [G17C A45C G48A U59A], the yeast fitness was 0.622.
GUUCCGUUGGCGUAAUCGUAAAGCGUCUCCGUCCUAAGGAGAAGACUGCGGGUUGGAGUCCCGUACGGAACG [G17C C22A C31G C55G] showed a yeast fitness of no more than 0.5.
In the case of GUUCCGUUGGCGUAAUCGUAACGAGUCUCCCCCCUAAGGAGAAGACAGCGGGUUCGAGUCCCGUACCGAACG [G17C C24A U32C U47A G67C], the yeast fitness is reported as no more than 0.5.
With GUUCCGUUGGCGUAAUCGUAACGGGUCACUCUCCUAAGGAGAAGACUGCGGGUUCGAGUCCCGUUCGGCACG [G17C C24G U28A C30U A65U A69C] the yeast fitness was 0.571.
In the case of GUUCCGUUGGCGUAAUCGUAAUGCGUCUCCCCCCUAAGGAGAAGAUUGCGGGUUCGAGUCCCGUACGGAACG [G17C C22U U32C C46U], the yeast fitness is reported as no more than 0.5.
For GUUCCGUUGGCGUAAUCGUAACGGGUCUCCCUCCUAACGAGAAGACUGCGGGUUCGAGUCCCGUACGGAACG [G17C C24G G38C], the yeast fitness was no more than 0.5.
With GUUCCGUUGGCGUAAUCGUAACGCGUCUCCCUCCUAAGGAGAUGACUGCGGGUUCAAGUCCCGUACGGAUCG [G17C A43U G56A A70U] the yeast fitness was no more than 0.5.
GUUCCGUUGGCGUAAUCGUACCGCGUCUCCCUCGUAUGGAGUAGACUGCGGGUUCGGGUCCCGUACGGAACG [G17C A21C C34G A37U A42U A57G] gave a yeast fitness of no more than 0.5.
With GUUCCGUUGGCGUAAUCGUAAUGCGUCUCCCCCCUAAGGUGAAGACUGCGGGUUCGAGUCCCGUAUGGAACG [G17C C22U U32C A40U C66U] the yeast fitness was no more than 0.5.
GUUCCGUUGGCGUAAUCGUAAUGCGCCUCCCUCCUAAGGAGAAGAAUGCGGGUUCGAGUCCCAUACGGAACG [G17C C22U U26C C46A G63A] showed a yeast fitness of no more than 0.5.
Variant GUUCCGUUGGCGUAAUCGUAACGAGUCUCCCUCCUAAGGAGAAGACAGCGGGUUCGAGUCCCGUACCGAACG [G17C C24A U47A G67C] has a yeast fitness of 0.569.
GUUCCGUUGGCGUAAUCGUAAAGGGUCCCCCUACUAAGGAGAAGACUGCGGGUUCGAGUCCCGUACGGAACG [G17C C22A C24G U28C C33A] showed a yeast fitness of no more than 0.5.
Work on GUUCCGUUGGCGUAAUCGUAGCGCGUUUCCCUGCUAAGGAGUAGACUGCGGGUUCGGGUCCCGUACGGAACG [G17C A21G C27U C33G A42U A57G] yielded a yeast fitness of no more than 0.5.
In the case of GUUCCGUUGGCGUAAUCGUACCGCGUCUCCCUCGUAUGGAGAAGACCGCGGGUUCGAGUCCCGUACGCAACG [G17C A21C C34G A37U U47C G68C], the yeast fitness is reported as no more than 0.5.
GUUCCGUUGGCGUAAUCGUAACGCGUCUCCCUCCUAAGGAGACGACUGCGGGUUCGAGUCCCGUACGGAACG [G17C A43C] gave a yeast fitness of 0.734.
Variant GUUCCGUUGGCGUAAUCGUAAGGCGUCUCCCUCCUAAGGAGGAGAAUGCGGGUUCGAGUCCCGUACGGAACG [G17C C22G A42G C46A] has a yeast fitness of no more than 0.5.
For GUUCCGUUGGCGUAAUCGUAACGCGUCUCCCUCCUAAGGAGUAGACUGCGGGUUCGAGUCCUGUACGGAACG [G17C A42U C62U], the yeast fitness was 0.645.
With GUUCCGUUGGCGUAAUCGUAACGCGUCUCCCUCCUAAGGAGGAGACUGCGGGUUUGAGUCCCGUACGGAACG [G17C A42G C55U] the yeast fitness was no more than 0.5.
Variant GUUCCGUUGGCGUAAUCGUAACGCGUCUCCCUCCUAAGGAGAAGACUGCGGGUUCGUGUCCCGUACGGAACG [G17C A57U] has a yeast fitness of 0.52.
Variant GUUCCGUUGGCGUAAUCGUAAGGCGACUCCCUCCUAAGGAGAGGACUGCGGGUUCGAGUCUCGUUCGGAACG [G17C C22G U26A A43G C61U A65U] has a yeast fitness of no more than 0.5.
In the case of GUUCCGUUGGCGUAAUCGUAACGCGUCUCCCUCCUACGGCGAAGACUGCGGGUUCGAGUCUCGUACGGAACG [G17C A37C A40C C61U], the yeast fitness is reported as no more than 0.5.
With GUUCCGUUGGCGUAAUCGUAACGCGUCUCCCUCCUAAGGAGAAGACUGCGGGUUCGAGUCCCGUCCGGAACG [G17C A65C] the yeast fitness was 0.67.
For GUUCCGUUGGCGUAAUCGUAACGCGUCUCCCUCCUAAGGAGAAGACUGCGGGUUCGAGUCCCGUUCGGAACG [G17C A65U], the yeast fitness was 0.649.
With GUUCCGUUGGCGUAAUCGUAACGCGUAUCCCCCCUAAGGAGAAGACUGCGGGUUCGAGUCACGUAUGGAACG [G17C C27A U32C C61A C66U] the yeast fitness was no more than 0.5.
